ARFGAP1 inh – inhibitors of rat ARFGAP1; Arfgap1-stimulated ARF1 GTP hydrolysis, GDP FP detection; inhibition, % at 16.5 µM; 360,000 compounds, 0.26% hits; AID 651572;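 active means inhibition above a per-plate limit, mean inhibition of low control wells plus 3 SD, cut at about 25% in these data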;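 further: 0% = DMSO wells with enzyme and 100% = wells lacking Arfgap1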
Target sequence (Q62848 1-136 limits assumed): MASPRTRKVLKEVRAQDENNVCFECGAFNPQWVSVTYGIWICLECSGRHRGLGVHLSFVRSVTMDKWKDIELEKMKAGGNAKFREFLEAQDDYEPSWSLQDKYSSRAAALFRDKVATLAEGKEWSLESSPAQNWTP
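System: truncated rat Arfgap1 GAP domain / Medium: HEPES-based buffer, pH 7.5 / Also added: N-terminally truncated human ARF1-GTP substrate / Incubation: enzyme reaction 120 min at 25 °C after 20 min preincubation / Measured by: FP of antibody-bound GDP Alexa 633 tracer, ex 620/em 688 nm / Replicates: singlicate, each compound tested once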
UHRF1 MBD2 ctr – blocks human UHRF1 binding to methylated DNA. Q96T88. UHRF1 binding to methylated oligo, TR-FRET. inhibition, % at 4.4 µM. 370,000 compounds, 0.75% hits. AID 687016; in the data active means inhibition above about 21%;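 further: UHRF1 SRA domain binding a hemimethylated CpG hairpin DNA probe; 0% = median of test compound wells and 100% = reference inhibitor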
ASAP1 inh – inhibitors of human ASAP1 ArfGAP activity | ASAP1-stimulated ARF1 GTP hydrolysis, GDP FP detection | inhibition, % at 16.5 µM | 360,000 compounds, 0.19% hits | Q9ULH1 | AID 624377; in the data active means inhibition above about 25%;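 further: 0% = vehicle with enzyme and substrate and 100% = no enzyme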
Target sequence (Q9ULH1 325-724 limits assumed): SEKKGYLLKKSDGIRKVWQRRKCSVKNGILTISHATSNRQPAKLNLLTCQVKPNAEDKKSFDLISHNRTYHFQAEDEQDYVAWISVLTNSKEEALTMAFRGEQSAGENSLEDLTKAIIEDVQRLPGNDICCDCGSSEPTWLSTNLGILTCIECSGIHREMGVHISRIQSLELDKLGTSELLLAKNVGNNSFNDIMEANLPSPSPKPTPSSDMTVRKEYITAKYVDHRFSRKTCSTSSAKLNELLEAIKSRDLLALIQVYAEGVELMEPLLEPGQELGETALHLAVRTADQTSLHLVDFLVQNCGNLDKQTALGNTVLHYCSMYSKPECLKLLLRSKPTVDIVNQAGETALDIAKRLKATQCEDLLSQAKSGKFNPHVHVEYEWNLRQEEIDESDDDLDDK
TDP2 inh – blocks human TDP2 phosphodiesterase activity; 370,000 compounds, 0.34% hits; recombinant TDP2, T5PNP hydrolysis, p-nitrophenol absorbance 415 nm; inhibition, % at 12.8 µM;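 active means inhibition above the mean of all tested compounds plus 3 SD, set per campaign, cut at about 25% in these data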;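 further: 0% = DMSO with enzyme and 100% = buffer with substrate but no TDP2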
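System – recombinant human TDP2 · Quantity – TDP2 enzyme at 120 nM final · Doses – single concentration, 12.8 µM nominal, with 1% DMSO · Incubation – 2 h at 37 °C · Measured by – epi absorbance of p-nitrophenol freed from T5PNP by hydrolysis · Read-out – % inhibition relative to enzyme-containing and enzyme-free wells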
LEDGF integ inh – blocks HIV-1 LEDGF/p75-dependent DNA integration; 370,000 compounds, 0.64% hits; TR-FRET IN-LEDGF/p75 DNA integration, Eu/Cy5; inhibition, % at 3.7 µM;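 active means inhibition above the screen-wide mean plus 3 SD, cut at about 13% in these data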;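 further: signal is the Cy5 over europium emission ratio at 671 and 618 nm; 0% = plate median of compound wells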
MBD2 DNA inh – blocks human MBD2 binding to methylated DNA | Q9UBB5 | 370,000 compounds, 0.31% hits | TR-FRET, MBD2 binding to methylated oligonucleotide | inhibition, % at 4.4 µM; in the data active means inhibition above about 13%
ASAP1 GAP conf – confirmation of human ASAP1 inhibitors; shares compounds with ASAP1 inh; ASAP1-stimulated Arf1 GTPase, GDP fluorescence polarization; 620 compounds, 37% hits; inhibition, % at 16.5 µM;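 active means mean inhibition over triplicates exceeds the hit threshold derived for the earlier primary screening run, cut at about 25% in these data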
Active calls of the source: *. An excerpt weighted towards active compounds, which were near 2% of everything screened.

Results for Cc1cc(NC(=O)c2ccc(NS(=O)(=O)c3ccccc3F)cc2)no1 ?
UHRF1 MBD2 ctr: 0; TDP2 inh: -4; LEDGF integ inh: -3; MBD2 DNA inh: 2

How did COc1cc(N)c(C(O)c2nccc3cc(OC)c(OC)cc23)cc1OC (centres undefined) do in these assays?
ARFGAP1 inh: -13; UHRF1 MBD2 ctr: 0; ASAP1 inh: -8; TDP2 inh: 11; LEDGF integ inh: 1; MBD2 DNA inh: 6

Results for Cn1c(N)c(C(C[N+](=O)[O-])c2ccccc2Cl)c(=O)n(C)c1=O (centres undefined) ?
ARFGAP1 inh: 11; UHRF1 MBD2 ctr: 1; ASAP1 inh: 56*; TDP2 inh: 0; LEDGF integ inh: 4; MBD2 DNA inh: 1; ASAP1 GAP conf: 4

What do the screens show for `O=C(O)C1[C@H]2C(=O)N(Cc3cccs3)C[C@]23C=C[C@H]1O3` (some centres undefined)?
ARFGAP1 inh: -4; UHRF1 MBD2 ctr: 1; ASAP1 inh: 25*; TDP2 inh: 4; LEDGF integ inh: 2; MBD2 DNA inh: -1; ASAP1 GAP conf: 4

How did CCOCCCNC(=S)N1CCC(NC(=O)c2ccco2)CC1 do in these assays?
ARFGAP1 inh: 6; UHRF1 MBD2 ctr: 5; ASAP1 inh: -3; TDP2 inh: -20; LEDGF integ inh: 3; MBD2 DNA inh: 2

What do the screens show for `COC(=O)c1cccc(Nc2nc(-c3ccncc3)nc3ccccc23)c1`?
ARFGAP1 inh: 0; UHRF1 MBD2 ctr: 5; ASAP1 inh: 28*; TDP2 inh: 1; LEDGF integ inh: 1; MBD2 DNA inh: 7; ASAP1 GAP conf: 57*

Results for CCCCOCCCNC(=O)C[C@H]1C[C@@]2(C(=O)OC)C(=C[C@H](COCc3ccccc3)O[C@@H]2C)N(Cc2ccco2)C1=O ?
UHRF1 MBD2 ctr: -3; TDP2 inh: 3; LEDGF integ inh: 1; MBD2 DNA inh: 3

What do the screens show for `COc1ccc(S(=O)(=O)N2CCc3ccccc32)cc1C(=O)OCC(=O)c1c(N)n(C)c(=O)n(C)c1=O`?
ARFGAP1 inh: 11; UHRF1 MBD2 ctr: 3; ASAP1 inh: 26*; TDP2 inh: -13; LEDGF integ inh: -9; MBD2 DNA inh: -3; ASAP1 GAP conf: 4

What do the screens show for `COc1ccccc1/C=N/n1cnnc1`?
ARFGAP1 inh: 1; UHRF1 MBD2 ctr: -2; ASAP1 inh: 9; TDP2 inh: 10; LEDGF integ inh: 1; MBD2 DNA inh: -3

How did CCOC(=O)[C@]12CCCC=C1N(Cc1ccc(OC)cc1)C(=O)[C@@H]2CC(=O)N1CCC(c2ccccc2)CC1 do in these assays?
UHRF1 MBD2 ctr: 4; TDP2 inh: -1; LEDGF integ inh: 3; MBD2 DNA inh: -1

What do the screens show for `O=C1NC(Cc2c[nH]c3ccccc23)C(=O)N1Cc1ccc(CN2C(=O)NC(Cc3c[nH]c4ccccc34)C2=O)cc1` (centres undefined)?
ARFGAP1 inh: 8; UHRF1 MBD2 ctr: -1; ASAP1 inh: 29*; TDP2 inh: -5; LEDGF integ inh: 0; MBD2 DNA inh: -1; ASAP1 GAP conf: 13

Results for COc1ccc(C(C)=O)cc1COC(=O)c1ccc2c(c1)OCCO2 ?
ARFGAP1 inh: -3; UHRF1 MBD2 ctr: -3; ASAP1 inh: 28*; TDP2 inh: 8; LEDGF integ inh: -1; MBD2 DNA inh: 1; ASAP1 GAP conf: 8

What do the screens show for `Cn1c(N)c(C(=O)COC(=O)c2cc(S(=O)(=O)N3CCCCC3)ccc2Cl)c(=O)n(C)c1=O`?
ARFGAP1 inh: -5; UHRF1 MBD2 ctr: -3; ASAP1 inh: 0; TDP2 inh: 8; LEDGF integ inh: 1; MBD2 DNA inh: -3

Results for C=CCN=C1NC(c2ccc(F)cc2)C(C(=O)OC)=C(C)N1Cc1ccccc1C(F)(F)F (centres undefined) ?
ARFGAP1 inh: 9; UHRF1 MBD2 ctr: 2; ASAP1 inh: 25*; TDP2 inh: 4; LEDGF integ inh: -1; MBD2 DNA inh: 6; ASAP1 GAP conf: -2

Results for CC1CCc2cccc3c2N1c1cc(C#N)c(C#N)cc1O3 (centres undefined) ?
ARFGAP1 inh: 1; UHRF1 MBD2 ctr: -3; ASAP1 inh: 27*; TDP2 inh: 11; LEDGF integ inh: -3; MBD2 DNA inh: 4; ASAP1 GAP conf: 1

How did COc1ccccc1C(=O)N(Cc1ccccn1)CC1CCCO1 (centres undefined) do in these assays?
UHRF1 MBD2 ctr: -2; TDP2 inh: -9; LEDGF integ inh: 1; MBD2 DNA inh: -2

Results for CCOc1ccc(NC(=O)CN(C)C(=O)c2csc3c2CCCC3)cc1OCC ?
ARFGAP1 inh: -9; UHRF1 MBD2 ctr: 6; ASAP1 inh: 2; TDP2 inh: -2; LEDGF integ inh: -2; MBD2 DNA inh: -2

Results for Cc1ccc(/C=N/NC(=O)CCCOc2ccc(Cl)cc2Cl)cc1[N+](=O)[O-] ?
ARFGAP1 inh: 22; UHRF1 MBD2 ctr: -1; ASAP1 inh: 50*; TDP2 inh: 11; LEDGF integ inh: 0; MBD2 DNA inh: -5; ASAP1 GAP conf: 37*

How did O=C1Cc2ccccc2C(=O)N1CCc1ccccc1 do in these assays?
ARFGAP1 inh: 13; UHRF1 MBD2 ctr: -8; ASAP1 inh: 33*; TDP2 inh: -4; LEDGF integ inh: 5; MBD2 DNA inh: -2; ASAP1 GAP conf: 15

Results for O=C(N/N=C/c1ccc(Br)s1)c1ccc([N+](=O)[O-])cc1 ?
ARFGAP1 inh: 12; UHRF1 MBD2 ctr: 1; ASAP1 inh: 36*; TDP2 inh: -14; LEDGF integ inh: 4; MBD2 DNA inh: 3; ASAP1 GAP conf: 97*

What do the screens show for `COc1ccc(C(=O)Nc2ccc3c(c2)C(=O)c2ccccc2C3=O)cc1OC`?
ARFGAP1 inh: 5; UHRF1 MBD2 ctr: -2; ASAP1 inh: 27*; TDP2 inh: 3; LEDGF integ inh: -5; MBD2 DNA inh: 0; ASAP1 GAP conf: 40*

What do the screens show for `Cc1ccc(S(=O)(=O)c2c(N)n(CCC(C)C)c3nc4ccccc4nc23)cc1`?
ARFGAP1 inh: 10; UHRF1 MBD2 ctr: -4; ASAP1 inh: 25*; TDP2 inh: 1; LEDGF integ inh: 3; MBD2 DNA inh: -7; ASAP1 GAP conf: 2

How did Cc1ccc(CNC(=O)O[C@H]2CC[C@@]34CCCN3C(=O)CCC[C@H]4C2)o1 do in these assays?
UHRF1 MBD2 ctr: -1; TDP2 inh: 3; LEDGF integ inh: 0; MBD2 DNA inh: -1

What do the screens show for `O=C(Nc1ccc(OC(F)(F)F)cc1)N1CCN(c2ccnc3cc(Cl)ccc23)CC1`?
ARFGAP1 inh: 11; UHRF1 MBD2 ctr: 0; ASAP1 inh: 25*; TDP2 inh: -3; LEDGF integ inh: -1; MBD2 DNA inh: 5; ASAP1 GAP conf: 9

How did CCCC(=O)C1=C(O)C(C(=O)OC)C(C)(C)CC1=Nc1ccc(N)cc1 (centres undefined) do in these assays?
ARFGAP1 inh: 13; UHRF1 MBD2 ctr: 1; ASAP1 inh: -5; TDP2 inh: 5; LEDGF integ inh: 0; MBD2 DNA inh: 3

Screens: PubChem BioAssay, The Scripps Research Institute Molecular Screening Center
